Test [1] concerns the target T1, Adenosine receptor A2b (Homo sapiens, UniProt P29275).
T1 sequence (P29275 whole entry): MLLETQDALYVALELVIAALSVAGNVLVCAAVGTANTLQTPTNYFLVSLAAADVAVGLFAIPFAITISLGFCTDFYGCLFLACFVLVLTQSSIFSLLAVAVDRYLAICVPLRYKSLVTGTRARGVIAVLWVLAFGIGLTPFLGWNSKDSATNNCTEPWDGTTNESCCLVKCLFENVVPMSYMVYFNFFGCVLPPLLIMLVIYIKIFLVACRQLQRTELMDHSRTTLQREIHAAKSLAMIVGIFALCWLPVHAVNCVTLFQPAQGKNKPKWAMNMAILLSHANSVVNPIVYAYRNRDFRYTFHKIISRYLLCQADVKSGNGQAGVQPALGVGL
Nature of the test: Antagonist activity at adenosine A2B receptor in HEK293 cells expressing glosensor cAMP biosensor assessed as inhibition of NECA-induced increase of intracellular cAMP level after 5 hrs. The class given is functional, cell-based. The method, boiled down: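 HEK293 cells stably expressing Glosensor cAMP biosensor, with endogenous human A2B receptor. Cells equilibrated 2 h at 37 °C in HBSS with 3% v/v Glosensor reagent. Antagonist added at 1.5 h, NECA at 2 h. Luminescence read every 2 min for 60 min; maximal read used. pKD estimated from rightward shift of NECA curve by 1 μM antagonist via dose ratio.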

Test [2] addresses T2, Adenosine receptor A1 (Homo sapiens, UniProt P30542).
T2 sequence (P30542 whole entry): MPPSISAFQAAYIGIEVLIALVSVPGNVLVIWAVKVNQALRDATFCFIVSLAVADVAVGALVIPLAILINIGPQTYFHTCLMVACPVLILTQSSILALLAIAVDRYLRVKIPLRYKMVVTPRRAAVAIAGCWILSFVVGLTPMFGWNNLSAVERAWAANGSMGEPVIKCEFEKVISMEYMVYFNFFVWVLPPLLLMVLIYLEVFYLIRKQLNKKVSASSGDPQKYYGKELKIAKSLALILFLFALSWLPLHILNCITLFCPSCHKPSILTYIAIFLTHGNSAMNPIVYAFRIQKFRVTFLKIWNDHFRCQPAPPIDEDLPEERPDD
Description: Antagonist activity at human adenosine A1 receptor expressed in CHO cells assessed as inhibition of NECA-induced increase of intracellular calcium level after 5 hrs.

The target of test [3] is T3, Adenosine receptor A3 (Homo sapiens) (UniProt P0DMS8).
T3 sequence (whole entry): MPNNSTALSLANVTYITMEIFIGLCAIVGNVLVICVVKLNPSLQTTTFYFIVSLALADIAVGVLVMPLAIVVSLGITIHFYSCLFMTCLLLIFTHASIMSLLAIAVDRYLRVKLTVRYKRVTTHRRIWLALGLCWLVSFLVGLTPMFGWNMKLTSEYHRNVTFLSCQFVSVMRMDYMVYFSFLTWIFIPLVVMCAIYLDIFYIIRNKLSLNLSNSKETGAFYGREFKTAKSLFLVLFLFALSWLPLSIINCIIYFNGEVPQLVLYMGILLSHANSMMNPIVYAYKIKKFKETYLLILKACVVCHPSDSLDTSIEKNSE
Description: Binding affinity to human adenosine A3 receptor expressed in CHO cells assessed as intracellular fluorescence level after 10 mins by confocal microscopic analysis. The class given is cell-based. The method, boiled down:
(§1)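 Live CHO cells stably expressing human A3 receptor were washed in HBS. They were preincubated 30 min at 37 °C with or without 100 nM MRS1220, then exposed to 25 nM fluorescent ligand for 10 min. Single equatorial confocal images were taken in the continued presence of ligand, using identical laser and detector settings. Images are representative of 3−5 experiments.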

For test [4], the species on record is Homo sapiens. Nature of the test: Selectivity ratio of human A1 receptor to human A3 receptor.
Test [5] has as its target T3, Adenosine receptor A3 (Homo sapiens). Description: Binding affinity to human adenosine A3 receptor expressed in CHO cells assessed as intracellular fluorescence level after 10 mins by confocal microscopic analysis in presence of MRS1220 treated 30 mins before compound challenge. Type of test: cell-based. The method, boiled down:
as §1

For test [6], the target named is T4, Adenosine receptor A1 (Homo sapiens) (UniProt P30542).
T4 sequence (whole entry): T2 sequence (P30542 whole entry)
Description: Binding affinity to human full length human adenosine A1 receptor expressed in CHO cells up to 100 nM after 10 mins by confocal microscopic analysis. Type of test: cell-based. A digest of the protocol: (§2)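 Live CHO cells stably expressing human A1 receptor were washed in HBS. They were preincubated 30 min at 37 °C with or without 100 nM DPCPX, then exposed to fluorescent ligand (25 nM, or up to 100 nM) for 10 min. Single equatorial confocal images were taken using identical laser power, gain and offset.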

Test [7] addresses T5, Adenosine receptor A3 (Homo sapiens, UniProt P0DMS8).
T5 sequence (P0DMS8 whole entry): T3 sequence (whole entry)
Description: Antagonist activity at human adenosine A3 receptor expressed in forskolin-stimulated CHO cells assessed as inhibition of NECA-induced CRE-SPAP gene transcription by measuring intracellular cAMP level after 5 hrs. Type of test: functional, cell-based. The method, boiled down: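 Clonal CHO cells co-expressing CRE-SPAP reporter and human A3 receptor, serum-starved 18 h. Three antagonist concentrations for 30 min at 37 °C, then NECA curves for 30 min, then 1 μM forskolin for 5 h. After 1 h in fresh medium and 65 °C heat step, SPAP activity read as 4-nitrophenyl phosphate hydrolysis (405 nm). Curves globally fitted to an interaction model.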
In general terms: Changes in cAMP serve as a functional read-out for many G protein-coupled receptors.

Test [8] has as its target T4, Adenosine receptor A1 (Homo sapiens). Nature of the test: Binding affinity to human full length human adenosine A1 receptor expressed in CHO cells at 25 nM after 10 mins by confocal microscopic analysis. Type of test: cell-based. A digest of the protocol: as §2
Test [9] has the same target. Nature of the test: Binding affinity to human full length human adenosine A1 receptor expressed in CHO cells after 10 mins by confocal microscopic analysis in presence of DPCPX treated 30 mins before compound challenge. Type of test: cell-based. The method, boiled down:
as §2

Molecules are shown by their SMILES. Activity calls are given as the source filed them. The rule behind the calls is not given here.

Usually Kd stands for a measure of binding affinity in units of concentration.

On to `COc1ccc(-n2nc3c(NC(=O)CCC(=O)NCCOCCOCCNC(=O)CCCCCNC(=O)COc4ccc(/C=C/C5=[N+]6C(=Cc7ccc(-c8cccs8)n7[B-]6(F)F)C=C5)cc4)nc4ccccc4n3c2=O)cc1`, for which the values for the Kd in [1], in [2] and in test [7] were below 1000 nM, 275 nM and 0.437 nM, respectively. The result in [3] was Active. For the same molecule, the Selectivity ratio in test [4] was 650. Besides, the outcome in test [5] and in [6] was inactive.
`COc1ccc(-n2nc3c(NC(=O)CCC(=O)NCCCCCCCCN)nc4ccccc4n3c2=O)cc1`: the Kd in test [7] was 0.331 nM.
Take `CCN1/C(=C/C=C/C=C/C2=[N+](CCCCCC(=O)NCCOCCOCCNC(=O)CCC(=O)Nc3nc4ccccc4n4c(=O)n(-c5ccc(OC)cc5)nc34)c3cc(S(=O)(=O)[O-])ccc3C2(C)C)C(C)(C)c2cc(S(=O)(=O)O)ccc21`: the Kd in [7] is 148 nM.
Take `COc1ccc(-n2nc3c(NC(=O)CCC(=O)NCCOCCOCCNC(=O)CCCCCNC(=O)COc4ccc(C5=[N+]6C(=Cc7ccc(-c8cccs8)n7[B-]6(F)F)C=C5)cc4)nc4ccccc4n3c2=O)cc1`: the Kd in test [1] is below 1000 nM; in [2], 166 nM; in [7], 3.39 nM. Besides, the outcome in [8], in test [3] and in test [5] was Active. Besides, the Selectivity ratio in [4] was 50. Also, the result in test [9] was inactive.
`COc1ccc(-n2nc3c(NC(=O)CCC(=O)NCCOCCOCCNC(=O)CCOCCOCCOCCOCCOCCOCCOCCOCCOCCOCCOCCOCCNC(=O)c4ccc(-c5c6ccc(=[N+](C)C)cc-6oc6cc(N(C)C)ccc56)c(C(=O)[O-])c4)nc4ccccc4n3c2=O)cc1`: the Kd in [7] was 5.62 nM.
For `COc1ccc(-n2nc3c(NC(=O)CCC(=O)NCCOCCOCCN)nc4ccccc4n3c2=O)cc1`, the Kd in test [7] was 20.9 nM.
`COc1ccc(-n2nc3c(NC(=O)c4ccc(N)cc4)nc4ccccc4n3c2=O)cc1`: the Kd in test [7] was 38 nM.
Regarding `COc1ccc(-n2nc3c(NC(=O)CN)nc4ccccc4n3c2=O)cc1`, the Kd in test [7] was 1.45 nM.
Take `COc1ccc(-n2nc3c(NC(=O)CCC(=O)NCCCCCCCCNC(=O)CCCCCNC(=O)COc4ccc(/C=C/C5=[N+]6C(=Cc7ccc(-c8cccs8)n7[B-]6(F)F)C=C5)cc4)nc4ccccc4n3c2=O)cc1`: the equilibrium dissociation constant (Kd) in [7] is 16.6 nM.

The values above are taken from ChEMBL document CHEMBL2021776, “Highly potent and selective fluorescent antagonists of the human adenosine A₃ receptor based on the 1,2,4-triazolo[4,3-a]quinoxalin-1-one scaffold” (J Med Chem, 2012).
